Data: ChEMBL document CHEMBL1124055, “Analogues of [(triethylsilyl)ethynyl]estradiol as potential antifertility agents” (1988)

How the values were obtained:
Format in all cases: functional
Rattus norvegicus [1] = species: Rattus norvegicus; experiment: Oral estrogenic potency (E) relative to ethynylestradiol (EE) in rats
Outline: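 Rats given compound orally by gavage once daily for 3 consecutive days; vehicle-only control; 10 animals/group. Autopsy 24 h after last dose; uteri excised, cleaned, blotted and weighed to nearest 0.2 mg. Regression lines for standard (ethynylestradiol) and test compound constructed and compared to derive relative potency.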

Rattus norvegicus [2] = species: Rattus norvegicus; experiment: Oral antifertility potency (A) relative to ethynylestradiol (EE) in rats.
Outline: (§1)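 Mated cycling adult female rats (cohabited with males on proestrus night; sperm in vaginal washings) dosed orally by gavage in sesame oil once daily for 7 consecutive days; vehicle control; 10 rats/group. Killed about day 8; uteri examined for presence and condition of conceptuses. Potency from comparison with regression line of standard ethynylestradiol.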

Rattus norvegicus [3] = species: Rattus norvegicus; experiment: Oral antifertility potency (A) relative to ethynylestradiol (EE) in rats; outline: as §1

Structure (SMILES) | Potency (Rattus norvegicus [1]) | Potency (Rattus norvegicus [2]) | Potency (Rattus norvegicus [3])
CC[Si](C#C[C@]1(O)CC(OC)[C@H]2[C@@H]3CCc4cc(OC)ccc4[C@H]3CC[C@@]21C)(CC)CC (stereo partly drawn) | 3% | >0.2 mg/kg/day | 
C#C[C@]1(O)CC[C@H]2[C@@H]3CCc4cc(OC)ccc4[C@H]3CC[C@@]21C [MESTRANOL] | 0.3% | >2 mg/kg/day | 
CC[Si](C#C[C@]1(O)CC[C@H]2[C@@H]3CCc4cc(O)ccc4[C@H]3CC[C@@]21C)(CC)CC | 37% |  | 600%
CC[Si](C#C[C@]1(O)CCC2C3C=Cc4cc(O)ccc4C3CCC21C)(CC)CC (stereo partly drawn) | 2% |  | 200%
C#C[C@]1(O)CCC2c3ccc4cc(O)ccc4c3CCC21C (stereo partly drawn) | 0.6% |  | 10%
C#C[C@]1(O)CC[C@H]2[C@@H]3C[C@H](O)c4cc(O)ccc4[C@H]3CC[C@@]21C | 16% | >0.2 mg/kg/day | 
C#C[C@]1(O)CC[C@H]2[C@@H]3[C@H](O)Cc4cc(O)ccc4[C@H]3CC[C@@]21C | 0.1% |  | 66%
CC[Si](C#C[C@]1(O)CC[C@H]2[C@@H]3C[C@H](O)c4cc(O)ccc4[C@H]3CC[C@@]21C)(CC)CC | 38% |  | 300%
CC[Si](C#C[C@]1(O)CC[C@H]2[C@@H]3CCc4ccccc4[C@H]3CC[C@@]21C)(CC)CC | 13% |  | 100%
CC[Si](C#C[C@]1(O)CCC2=C3C=Cc4cc(O)ccc4C3CCC21C)(CC)CC (stereo partly drawn) | 1% |  | 66%
CC[Si](C#C[C@]1(O)CC[C@H]2[C@@H]3C[C@@H](C)c4cc(O)ccc4[C@H]3CC[C@@]21C)(CC)CC | 0.2% |  | 7.5%
C#C[C@]1(O)C(C)C[C@H]2[C@@H]3CCc4cc(O)ccc4[C@H]3CC[C@@]21C (stereo partly drawn) | 0.5% | >2 mg/kg/day | 
CC[Si](C#C[C@]1(O)C(C)C[C@H]2[C@@H]3CCc4cc(O)ccc4[C@H]3CC[C@@]21C)(CC)CC (stereo partly drawn) | 0.2% | >0.8 mg/kg/day | 
CC[Si](C#C[C@]1(O)CC[C@H]2[C@@H]3CCc4cc(O)c(C)cc4[C@H]3CC[C@@]21C)(CC)CC | 2.2% |  | 40%
C#C[C@]1(O)CC[C@H]2[C@@H]3[C@H](O)[C@H](O)c4cc(O)ccc4[C@H]3CC[C@@]21C | 0.3% | >0.5 mg/kg/day | 
CCCN(CCC)Cc1cc2c(cc1O)CC[C@@H]1[C@@H]2CC[C@@]2(C)[C@H]1CC[C@@]2(O)C#C[Si](CC)(CC)CC | 0.3% | >1 mg/kg/day | 
C#C[C@]1(O)CC[C@H]2[C@@H]3CCc4cc(O)c(CN(CCC)CCC)cc4[C@H]3CC[C@@]21C | 1.3% | >2 mg/kg/day | 

Structure (SMILES) | Potency (Rattus norvegicus [1]) | Potency (Rattus norvegicus [2]) | Potency (Rattus norvegicus [3])
CC[Si](C#C[C@]1(O)CC[C@H]2[C@@H]3CCc4cc(OC)ccc4[C@H]3CC[C@@]21C)(CC)CC | 1.8% | >2 mg/kg/day | 
C#C[C@]1(O)CC[C@H]2[C@@H]3CCc4cc(O)c(C)cc4[C@H]3CC[C@@]21C | 5.5% |  | 40%
C#C[C@]1(O)CCC2C3C=Cc4cc(O)ccc4C3CCC21C (stereo partly drawn) | 2% |  | 20%
CC[Si](C#C[C@]1(O)CC[C@H]2[C@@H]3CCc4cc(O)c(OC)cc4[C@H]3CC[C@@]21C)(CC)CC | 0.06% | >2.8 mg/kg/day | 
C#C[C@]1(O)CC[C@H]2[C@@H]3CCc4c(ccc(O)c4CC=C)[C@H]3CC[C@@]21C | 0.1% | >2 mg/kg/day | 
C#C[C@]1(O)CC[C@H]2[C@@H]3CCc4ccccc4[C@H]3CC[C@@]21C | 31% |  | 33%
C#C[C@]1(O)CC[C@H]2[C@@H]3CCc4cc(O)ccc4[C@H]3[C@@H](O)C[C@@]21C | 0.8% |  | 200%
CC[Si](C#C[C@]1(O)CCCC2C3CCc4cc(O)ccc4C3CCC21C)(CC)CC (stereo partly drawn) | 0.1% | >2 mg/kg/day | 
C#C[C@]1(O)CC[C@H]2[C@@H]3CCc4cc(O)c(OC)cc4[C@H]3CC[C@@]21C | 0.3% | >2 mg/kg/day | 
CC[Si](C#C[C@]1(O)CC[C@H]2[C@@H]3C[C@@H](O)c4cc(O)ccc4[C@H]3CC[C@@]21C)(CC)CC | 16% |  | 40%
CC[Si](C#C[C@]1(O)CC[C@H]2[C@@H]3[C@H](O)Cc4cc(O)ccc4[C@H]3CC[C@@]21C)(CC)CC | 0.3% |  | 20%
C=CCc1c(O)ccc2c1CC[C@@H]1[C@@H]2CC[C@@]2(C)[C@H]1CC[C@@]2(O)C#C[Si](CC)(CC)CC | 0% | >3 mg/kg/day | 
C#C[C@]1(O)CC(OC)[C@H]2[C@@H]3CCc4cc(OC)ccc4[C@H]3CC[C@@]21C (stereo partly drawn) | 0.8% |  | 10%
C#C[C@]1(O)CC[C@H]2[C@@H]3CCc4cc(O)ccc4[C@H]3CC[C@@]21C [ETHINYL ESTRADIOL] | 100% |  | 100%
C#C[C@]1(O)CC[C@H]2[C@@H]3C[C@@H](C)c4cc(O)ccc4[C@H]3CC[C@@]21C | 1.8% | >0.5 mg/kg/day | 
CC[Si](C#C[C@]1(O)CC[C@H]2[C@@H]3[C@H](O)[C@H](O)c4cc(O)ccc4[C@H]3CC[C@@]21C)(CC)CC | 0.6% | >0.5 mg/kg/day | 
CC[Si](C#C[C@]1(O)CC[C@H]2[C@@H]3CCc4cc(O)ccc4[C@H]3[C@@H](O)C[C@@]21C)(CC)CC | 14.4% |  | 64%
